Data published in ChEMBL document CHEMBL1142454, “Synthesis and evaluation of novel 4-amino-4,6-androstadiene-3,17-dione: an analog of formestane” (2008).

system: SNB-19; assay: Antitumor activity against human SNB-19 cells assessed as reduction of cell growth at 10 uM after 48 hrs by SRB assay; type: functional; set-up: scale not given: the % may be the effect or the level left
In short: (§1)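 NCI 60-cell-line primary screen, single dose 10^-5 M (final). Cells grown in RPMI 1640 with 5% FBS and 2 mM L-glutamine, seeded at 5000–40,000 cells/well and preincubated 24 h at 37 °C, 5% CO2. Compound is dissolved in DMSO, diluted in medium with gentamicin, and exposed 48 h. Cells are fixed with 10% TCA (final) and stained with 0.4% SRB; absorbance is read at 515 nm. Readout is growth percentage.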

**Q.** For `C[C@]12CCC(=O)C(N)=C1C=C[C@@H]1[C@@H]2CC[C@]2(C)C(=O)CC[C@@H]12.Cl`, which Activity is on record?
**A.** 102.8%

**Q.** With `C[C@]12CC[C@H]3[C@@H](CCC4=CC(=O)CC[C@@]43CF)[C@@H]1CCC2=O` as the molecule, how does the Activity read?
**A.** 109.3%

system: MCF7; assay: Antitumor activity against human doxorubicin-resistant MCF7 cells assessed as reduction of cell growth at 10 uM after 48 hrs by SRB assay; type: functional; set-up: scale not given: the % may be the effect or the level left
In short: (§2)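 NCI-60 one-dose primary screen at 10^-5 M final. Cells grown in RPMI 1640 with 5% FBS and 2 mM L-glutamine, plated at 5000–40,000 cells/well and preincubated 24 h at 37 °C, 5% CO2. Drug stocks in DMSO, diluted in medium with gentamicin. Exposure 48 h, then fixed in situ with TCA (10% final) for 60 min at 4 °C. Stained with 0.4% SRB in 1% acetic acid, bound dye solubilized in 10 mM trizma base, absorbance read at 515 nm. Reported as mean growth percent; negative values indicate cell kill.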

**Q.** Which Activity does the source give for `C[C@]12CCC(=O)C(N)=C1C=C[C@@H]1[C@@H]2CC[C@]2(C)C(=O)CC[C@@H]12.Cl` here?
**A.** 68.71%

**Q.** For `C[C@]12CC[C@H]3[C@@H](CCC4=CC(=O)CC[C@@]43CF)[C@@H]1CCC2=O`, which Activity is on record?
**A.** 107.98%

system: SK-MEL-28; assay: Antitumor activity against human SK-MEL-28 cells assessed as reduction of cell growth at 10 uM after 48 hrs by SRB assay; type: functional; set-up: scale not given: the % may be the effect or the level left; in short: as §1

**Q.** With `C[C@]12CCC(=O)C(N)=C1C=C[C@@H]1[C@@H]2CC[C@]2(C)C(=O)CC[C@@H]12.Cl` as the molecule, how does the Activity read?
**A.** 103.4%

**Q.** For `C[C@]12CC[C@H]3[C@@H](CCC4=CC(=O)CC[C@@]43CF)[C@@H]1CCC2=O`, which Activity is on record?
**A.** 116.5%

system: SF-268; assay: Antitumor activity against human SF-268 cells assessed as reduction of cell growth at 10 uM after 48 hrs by SRB assay; type: functional; set-up: scale not given: the % may be the effect or the level left; in short: as §1

**Q.** With `C[C@]12CCC(=O)C(N)=C1C=C[C@@H]1[C@@H]2CC[C@]2(C)C(=O)CC[C@@H]12.Cl` as the molecule, how does the Activity read?
**A.** 89.03%

**Q.** Which Activity does the source give for `C[C@]12CC[C@H]3[C@@H](CCC4=CC(=O)CC[C@@]43CF)[C@@H]1CCC2=O` here?
**A.** 109.8%

system: UO-31; assay: Antitumor activity against human UO-31 cells assessed as reduction of cell growth at 10 uM after 48 hrs by SRB assay; type: functional; set-up: scale not given: the % may be the effect or the level left; in short: as §2

**Q.** Which Activity does the source give for `C[C@]12CCC(=O)C(N)=C1C=C[C@@H]1[C@@H]2CC[C@]2(C)C(=O)CC[C@@H]12.Cl` here?
**A.** 64.59%

**Q.** For `C[C@]12CC[C@H]3[C@@H](CCC4=CC(=O)CC[C@@]43CF)[C@@H]1CCC2=O`, which Activity is on record?
**A.** 87.76%

system: DU-145; assay: Antitumor activity against human DU145 cells assessed as reduction of cell growth at 10 uM after 48 hrs by SRB assay; type: functional; set-up: scale not given: the % may be the effect or the level left; in short: as §1

**Q.** For `C[C@]12CCC(=O)C(N)=C1C=C[C@@H]1[C@@H]2CC[C@]2(C)C(=O)CC[C@@H]12.Cl`, which Activity is on record?
**A.** 62.36%

**Q.** With `C[C@]12CC[C@H]3[C@@H](CCC4=CC(=O)CC[C@@]43CF)[C@@H]1CCC2=O` as the molecule, how does the Activity read?
**A.** 116.2%

system: HCC 2998; assay: Antitumor activity against human HCC2998 cells assessed as reduction of cell growth at 10 uM after 48 hrs by SRB assay; type: functional; set-up: scale not given: the % may be the effect or the level left; in short: as §1

**Q.** With `C[C@]12CCC(=O)C(N)=C1C=C[C@@H]1[C@@H]2CC[C@]2(C)C(=O)CC[C@@H]12.Cl` as the molecule, how does the Activity read?
**A.** 96.01%

**Q.** For `C[C@]12CC[C@H]3[C@@H](CCC4=CC(=O)CC[C@@]43CF)[C@@H]1CCC2=O`, which Activity is on record?
**A.** 139.86%

system: OVCAR-4; assay: Antitumor activity against human OVCAR4 cells assessed as reduction of cell growth at 10 uM after 48 hrs by SRB assay; type: functional; set-up: scale not given: the % may be the effect or the level left; in short: as §1

**Q.** For `C[C@]12CCC(=O)C(N)=C1C=C[C@@H]1[C@@H]2CC[C@]2(C)C(=O)CC[C@@H]12.Cl`, which Activity is on record?
**A.** 61.98%

**Q.** Which Activity does the source give for `C[C@]12CC[C@H]3[C@@H](CCC4=CC(=O)CC[C@@]43CF)[C@@H]1CCC2=O` here?
**A.** 98.85%

system: RPMI-8226; assay: Antitumor activity against human RPMI 8226 cells assessed as reduction of cell growth at 10 uM after 48 hrs by SRB assay; type: functional; set-up: scale not given: the % may be the effect or the level left; in short: as §1

**Q.** For `C[C@]12CCC(=O)C(N)=C1C=C[C@@H]1[C@@H]2CC[C@]2(C)C(=O)CC[C@@H]12.Cl`, which Activity is on record?
**A.** -18.11%

system: HT-29; assay: Antitumor activity against human HT-29 cells assessed as reduction of cell growth at 10 uM after 48 hrs by SRB assay; type: functional; set-up: scale not given: the % may be the effect or the level left; in short: as §1

**Q.** Which Activity does the source give for `C[C@]12CCC(=O)C(N)=C1C=C[C@@H]1[C@@H]2CC[C@]2(C)C(=O)CC[C@@H]12.Cl` here?
**A.** 51.17%

**Q.** For `C[C@]12CC[C@H]3[C@@H](CCC4=CC(=O)CC[C@@]43CF)[C@@H]1CCC2=O`, which Activity is on record?
**A.** 116.4%

system: MDA-MB-231; assay: Antitumor activity against human MDA-MB-231/ATCC cells assessed as reduction of cell growth at 10 uM after 48 hrs by SRB assay; type: functional; set-up: scale not given: the % may be the effect or the level left; in short: as §1

**Q.** For `C[C@]12CCC(=O)C(N)=C1C=C[C@@H]1[C@@H]2CC[C@]2(C)C(=O)CC[C@@H]12.Cl`, which Activity is on record?
**A.** 100.87%

**Q.** Which Activity does the source give for `C[C@]12CC[C@H]3[C@@H](CCC4=CC(=O)CC[C@@]43CF)[C@@H]1CCC2=O` here?
**A.** 117.71%

system: SN12C; assay: Antitumor activity against human SN12C cells assessed as reduction of cell growth at 10 uM after 48 hrs by SRB assay; type: functional; set-up: scale not given: the % may be the effect or the level left; in short: as §1

**Q.** For `C[C@]12CCC(=O)C(N)=C1C=C[C@@H]1[C@@H]2CC[C@]2(C)C(=O)CC[C@@H]12.Cl`, which Activity is on record?
**A.** 88.53%

**Q.** With `C[C@]12CC[C@H]3[C@@H](CCC4=CC(=O)CC[C@@]43CF)[C@@H]1CCC2=O` as the molecule, how does the Activity read?
**A.** 113.5%

system: not listed separately; assay: Antitumor activity against human HCT 116 cells assessed as reduction of cell growth at 10 uM after 48 hrs by SRB assay; type: functional; set-up: scale not given: the % may be the effect or the level left; in short: as §1

**Q.** Which Activity does the source give for `C[C@]12CCC(=O)C(N)=C1C=C[C@@H]1[C@@H]2CC[C@]2(C)C(=O)CC[C@@H]12.Cl` here?
**A.** 6.15%

**Q.** Which Activity does the source give for `C[C@]12CC[C@H]3[C@@H](CCC4=CC(=O)CC[C@@]43CF)[C@@H]1CCC2=O` here?
**A.** 110.19%

system: TK-10; assay: Antitumor activity against human TK-10 cells assessed as reduction of cell growth at 10 uM after 48 hrs by SRB assay; type: functional; set-up: scale not given: the % may be the effect or the level left; in short: as §2

**Q.** Which Activity does the source give for `C[C@]12CCC(=O)C(N)=C1C=C[C@@H]1[C@@H]2CC[C@]2(C)C(=O)CC[C@@H]12.Cl` here?
**A.** 85.59%

**Q.** For `C[C@]12CC[C@H]3[C@@H](CCC4=CC(=O)CC[C@@]43CF)[C@@H]1CCC2=O`, which Activity is on record?
**A.** 114.8%

system: SF-295; assay: Antitumor activity against human SF-295 cells assessed as reduction of cell growth at 10 uM after 48 hrs by SRB assay; type: functional; set-up: scale not given: the % may be the effect or the level left; in short: as §1

**Q.** With `C[C@]12CCC(=O)C(N)=C1C=C[C@@H]1[C@@H]2CC[C@]2(C)C(=O)CC[C@@H]12.Cl` as the molecule, how does the Activity read?
**A.** 105.1%

**Q.** For `C[C@]12CC[C@H]3[C@@H](CCC4=CC(=O)CC[C@@]43CF)[C@@H]1CCC2=O`, which Activity is on record?
**A.** 106.3%

system: NCI-H23; assay: Antitumor activity against human NCI-H23 cells assessed as reduction of cell growth at 10 uM after 48 hrs by SRB assay; type: functional; set-up: scale not given: the % may be the effect or the level left; in short: as §1

**Q.** For `C[C@]12CCC(=O)C(N)=C1C=C[C@@H]1[C@@H]2CC[C@]2(C)C(=O)CC[C@@H]12.Cl`, which Activity is on record?
**A.** 74.07%

**Q.** Which Activity does the source give for `C[C@]12CC[C@H]3[C@@H](CCC4=CC(=O)CC[C@@]43CF)[C@@H]1CCC2=O` here?
**A.** 106.48%

system: PC-3; assay: Antitumor activity against human PC-3 cells assessed as reduction of cell growth at 10 uM after 48 hrs by SRB assay; type: functional; set-up: scale not given: the % may be the effect or the level left; in short: as §1

**Q.** Which Activity does the source give for `C[C@]12CCC(=O)C(N)=C1C=C[C@@H]1[C@@H]2CC[C@]2(C)C(=O)CC[C@@H]12.Cl` here?
**A.** 46.51%

system: HOP-62; assay: Antitumor activity against human HOP-62 cells assessed as reduction of cell growth at 10 uM after 48 hrs by SRB assay; type: functional; set-up: scale not given: the % may be the effect or the level left; in short: as §1

**Q.** For `C[C@]12CCC(=O)C(N)=C1C=C[C@@H]1[C@@H]2CC[C@]2(C)C(=O)CC[C@@H]12.Cl`, which Activity is on record?
**A.** 111.88%

**Q.** For `C[C@]12CC[C@H]3[C@@H](CCC4=CC(=O)CC[C@@]43CF)[C@@H]1CCC2=O`, which Activity is on record?
**A.** 123.96%

system: MDA-MB-435; assay: Antitumor activity against human MDA-MB-435 cells assessed as reduction of cell growth at 10 uM after 48 hrs by SRB assay; type: functional; set-up: scale not given: the % may be the effect or the level left; in short: as §1

**Q.** For `C[C@]12CCC(=O)C(N)=C1C=C[C@@H]1[C@@H]2CC[C@]2(C)C(=O)CC[C@@H]12.Cl`, which Activity is on record?
**A.** 112.52%

**Q.** Which Activity does the source give for `C[C@]12CC[C@H]3[C@@H](CCC4=CC(=O)CC[C@@]43CF)[C@@H]1CCC2=O` here?
**A.** 100.91%

system: OVCAR-8; assay: Antitumor activity against human OVCAR8 cells assessed as reduction of cell growth at 10 uM after 48 hrs by SRB assay; type: functional; set-up: scale not given: the % may be the effect or the level left; in short: as §1

**Q.** With `C[C@]12CCC(=O)C(N)=C1C=C[C@@H]1[C@@H]2CC[C@]2(C)C(=O)CC[C@@H]12.Cl` as the molecule, how does the Activity read?
**A.** 44.03%

**Q.** Which Activity does the source give for `C[C@]12CC[C@H]3[C@@H](CCC4=CC(=O)CC[C@@]43CF)[C@@H]1CCC2=O` here?
**A.** 94.26%

system: UACC-62; assay: Antitumor activity against human UACC-62 cells assessed as reduction of cell growth at 10 uM after 48 hrs by SRB assay; type: functional; set-up: scale not given: the % may be the effect or the level left; in short: as §2

**Q.** With `C[C@]12CCC(=O)C(N)=C1C=C[C@@H]1[C@@H]2CC[C@]2(C)C(=O)CC[C@@H]12.Cl` as the molecule, how does the Activity read?
**A.** 81.02%

**Q.** Which Activity does the source give for `C[C@]12CC[C@H]3[C@@H](CCC4=CC(=O)CC[C@@]43CF)[C@@H]1CCC2=O` here?
**A.** 114.6%
